NOD2 RIPK2 PPI: NOD2-RIPK2 protein interaction inhibition; CHO BLA complementation NOD2-RIPK2, CCF4 ratio; inhibition, % at 4.98 µM; hit rate 0.38% among 360,000; AID 624267; in the data active = inhibition above about 21%;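 also: 0% = vehicle only and 100% = reference blocker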
MC4R antag cAMP: antagonists of human melanocortin 4 receptor (MC4R); hit rate 0.48% among 360,000; P32245; MC4R-expressing cells, MTII-stimulated cAMP, LANCE TR-FRET; AID 540295; inhibition, % at 6.5 µM;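 active = inhibition above its plate's cutoff, the mean of tested wells on that plate plus 3 SD, cut at about 29% in these data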;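 also: 0% = Melanotan II alone and 100% = Melanotan II plus saturating MCL0020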
Target sequence (P32245 whole entry, looked up): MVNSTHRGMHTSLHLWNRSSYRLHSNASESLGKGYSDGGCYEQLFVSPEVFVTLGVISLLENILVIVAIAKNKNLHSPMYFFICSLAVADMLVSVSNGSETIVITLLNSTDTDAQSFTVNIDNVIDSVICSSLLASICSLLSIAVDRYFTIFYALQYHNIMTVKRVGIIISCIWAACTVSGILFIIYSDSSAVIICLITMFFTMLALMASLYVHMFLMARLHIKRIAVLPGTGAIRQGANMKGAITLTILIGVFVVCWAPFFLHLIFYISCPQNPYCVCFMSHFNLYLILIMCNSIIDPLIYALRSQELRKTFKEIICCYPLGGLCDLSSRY
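Assay system: U2OS-MC4R stable cell line; Also added: Melanotan II; Technique: Eu-cAMP/anti-cAMP TR-FRET, emission 671 nm; Times: 30-min compound, 1-h challenge, 1-h detection, room temperature.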
TLR9-MyD88 block: blocks human TLR9 binding to MyD88. CHO BLA complementation TLR9-MyD88, CCF4 FRET ratio. inhibition, % at 4.98 µM. hit rate 0.21% among 340,000. AID 504734;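 active = inhibition above the mean over all tested compounds plus 3 SD, cut at about 21% in these data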;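 also: 0% = DMSO only wells and 100% = clavulanate BLA inhibitor control wells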
TLR4-MyD88 BLA: blocks binding of human TLR4 to MyD88; inhibition, % at 8.4 µM; AID 861; O00206+Q99836; HeLa CL3-4 TLR4/MyD88 BLA complementation, FRET ratio; hit rate 0.18% among 200,000; in the data active = inhibition above about 25%;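 also: 0% = vehicle and 100% = reference inhibitor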
MC4R barr agon: agonists of human melanocortin 4 receptor (MC4R) beta-arrestin. activation, % at 8.9 µM. U2OS MC4R beta-arrestin complementation, luminescence; percent of melanotan II response, DMSO zero. P32245. hit rate 0.98% among 360,000;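 active = activation above a per-plate cutoff, the mean activation of sample wells on that plate plus 3 SD, cut at about 8% in these data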
* hit, by the source's call; . = no result shown. This is a sample that favours compounds with a hit; in the whole collection about 1.8% have one here.

SMILES	NOD2 RIPK2 PPI	MC4R antag cAMP	TLR9-MyD88 block	TLR4-MyD88 BLA	MC4R barr agon
CC1=NNC(=O)/C1=C\c1cn(-c2ccccc2)nc1-c1ccc(F)cc1	4.0	30.5*	-0.2	2.6	3.2
COC(=O)c1cccc(NC(=O)Nc2ccc(Cl)cc2Cl)c1	-2.0	2.0	-2.5	.	9.0*
Cc1cc(=O)oc2cc(NC(=O)C3COc4ccccc4O3)ccc12 (centres undefined)	11.7	13.4	-0.8	-7.3	10.6*
O=C(COC(=O)CCc1c[nH]c2ccccc12)Nc1cc([N+](=O)[O-])ccc1Cl	-5.2	5.1	-7.3	7.8	0.5
CCOc1ccc(NC(=O)Cn2sc3nc(C)cc(C)c3c2=O)cc1	26.9*	2.2	5.9	.	2.7
CCc1cc2cc(C(=O)Nc3ccccc3F)sc2s1	4.4	-1.6	12.0	-1.9	9.0*
CC(CCC(C)C(C)(C)C)[C@@H]1CC[C@H]2C3C[C@H](OS(O)(=S)=S)[C@H]4C[C@H](OS(O)(=S)=S)[C@@H](OS(O)(=S)=S)C[C@]4(C)[C@H]3CC[C@]12C (some centres undefined) (tested in a mixture with another compound)	23.9*	24.7	2.3	.	-1.1
COc1ccc(/C=C2\SC(=O)N(CC(=O)Nc3ccc(F)cc3)C2=O)cc1O	8.3	10.8	-2.5	.	9.2*
COc1cccc(NC(=S)N2CCn3cccc3C2c2cccnc2)c1 (centres undefined)	-2.4	0.6	4.5	-2.7	-1.3
COc1cccc(NC(=O)Nc2nc(-c3ccc(OC)c(OC)c3)cs2)c1	7.5	2.6	6.2	.	18.5*
CC1(C)CC(=O)C(C(=O)C2CCN(S(=O)(=O)c3ccccc3)CC2)C(=O)C1	0.9	-8.1	-13.0	-8.5	-1.4
CCOc1ccc2nc(NCCNC(=O)Nc3cccc(C)c3)c(C#N)cc2c1	10.0	8.9	8.0	-2.5	2.7
COc1ccc(-c2csc(NC(=O)CSC(C)C(=O)Nc3cc(C)on3)n2)cc1OC (centres undefined)	13.8	6.0	2.5	.	0.2
O=C(NCc1ccccc1)C(c1cccc2ccccc12)n1c(=O)c(-c2ccco2)nc2ccccc21 (centres undefined)	-10.8	.	.	.	.
Cc1cccc(C)c1-n1nnnc1SCSc1nnnn1-c1c(C)cccc1C	-15.0	1.3	1.3	13.5	8.7*
C=C(C)COc1ccc(-c2n[nH]c(C)c2-c2ccc(OC)cc2)c(O)c1	6.7	12.0	6.7	13.4	9.6*
COc1cccc(-c2cc(NC=O)c3ncc(-c4ccc(C(C)=O)cc4)n3c2)c1	-2.4	2.0	.	.	8.4*
COc1ccc(NC(=O)c2cccc3c(-c4cnn(C)c4)coc23)cc1	-1.9	2.8	.	.	-0.8
O=C(COC(=O)CCc1c[nH]c2ccccc12)Nc1ccc([N+](=O)[O-])cc1	2.3	27.3	-8.1	-7.0	8.6*
Cc1ccc(OCCC(=O)Nc2ccc(F)c(F)c2)cc1	-3.8	5.0	1.8	12.0	-0.5
CCOc1ccc2nc(NCCNC(=O)Nc3ccccc3)c(C#N)cc2c1	8.2	-3.3	10.7	9.0	9.6*
Cc1nc2ccccc2c(=O)n1-c1cccc(NC(=O)c2cccs2)c1	-1.8	4.9	-8.2	.	-3.4
COCCNc1nc(N2CCCCC2)c2cnn(C)c2n1	6.8	3.1	-1.2	.	-0.9
O=C(COC(=O)c1ccccc1)Nc1ccc(Cl)cn1	-0.5	2.5	-6.0	-6.4	0.8
O=C1N=C(N2CCN(c3ccccc3)CC2)S/C1=C\c1cn[nH]c1-c1ccccc1	-9.2	-3.3	-7.3	2.5	8.5*
SMILES	NOD2 RIPK2 PPI	MC4R antag cAMP	TLR9-MyD88 block	TLR4-MyD88 BLA	MC4R barr agon
CC(C)c1cc(=O)oc2c3c4c(cc12)CCCN4CCC3	7.3	11.0	0.6	6.5	-0.5
Cc1nc(CCNC(=O)C2CCC(=O)N(Cc3cccc(F)c3)C2)sc1C (centres undefined)	-1.1	-2.1	-10.8	.	0.1
CN(C)c1ccc(C(=O)/C=C/c2ccc(Br)cc2)cc1	-10.8	10.2	-6.2	3.7	-0.9
O=Cc1ccccc1OCCOc1ccc([N+](=O)[O-])cc1	-1.3	4.8	-2.2	-10.4	-2.0
CCOc1ccc(/C=C/C(=O)Nc2ccc(OC)cc2[N+](=O)[O-])cc1	3.4	-8.8	2.6	-3.6	34.3*
CCC1(C(=O)OC)CCc2c(cc(OC)c3ccccc23)C1=O (centres undefined)	-1.5	2.7	4.2	.	-0.8
COc1cccc(-c2cnc3c(NC=O)cc(-c4ccccc4Oc4ccccc4)cn23)c1	5.3	1.0	.	.	8.8*
O=C(NC(=S)Nc1ccc2oc(-c3ccncc3)nc2c1)c1ccccc1F	-11.2	7.4	16.1	-5.3	-1.7
CCC(C)(C)c1ccc(OCCCC[n+]2cccc(C)c2)c(C(C)(C)CC)c1	1.4	11.0	-10.3	11.4	18.6*
O=C(CN1CCN(S(=O)(=O)c2ccc(Br)cc2)CC1)N/N=C/c1ccc(Br)s1	0.1	-4.8	4.0	3.5	9.0*
CCn1c(SCC(=O)Nc2c(C#N)cnn2-c2ccccc2)nnc1-c1cccs1	-8.2	5.9	.	.	-0.1
Clc1ccc(C2=CC(c3ccco3)n3ncnc3N2)cc1 (centres undefined)	16.1	6.9	15.3	-4.5	3.5
Oc1ccc(Cl)cc1C1=Nc2ccccc2N=C(c2ccco2)C1	-2.2	6.0	-6.9	14.4	9.0*
Cc1ccc(-c2nc3ccccc3o2)cc1NC(=S)NC(=O)c1cccs1	-2.8	12.6	-0.7	0.6	22.8*
Cc1ccc(-n2ncc(Cl)c2C(=O)NC2CC2)cc1	-10.1	4.5	-5.2	0.3	0.1
Cc1ccc(S(=O)(=O)N2CCN(Cc3csc(C)n3)CC2)cc1	13.2	8.7	1.7	.	-6.3
COc1cccc(CNC(=O)C(=O)N2CCC3(CC2)OCCN3S(=O)(=O)c2ccc(C)cc2)c1	-8.6	12.8	1.8	.	-2.4
O=C1NC[C@H](Cc2ccccc2)N(C[C@H]2CCCN2C[C@H](Cc2ccc(O)cc2)N2C[C@H](Cc3ccc(O)cc3)N(CC3CCCCCC3)C(=O)C2=O)C1=O	-4.6	1.9	-3.0	.	-1.0
O=C(C1CCCCC1)N1C[C@H](n2cc(-c3ccc(F)cc3)nn2)[C@@H](O)C[C@@H]1c1ccc(Cl)cc1	5.5	9.5	2.9	.	0.6
CCCCNc1cnn(-c2ccccc2)c(=O)c1Cl	0.7	-4.8	4.6	-3.5	-0.9
CN(c1ccccc1C(=O)Nc1ccccc1-c1ccccc1)S(C)(=O)=O	-4.4	3.0	-7.4	.	0.5
CC[C@@H]1C(c2ccc(F)cc2)=NN(c2ccc(Br)cc2)[C@H]1C(=O)N1CCOC1=O	-1.4	11.4	-6.3	.	9.6*
O=C(COC(=O)c1ccc(F)cc1Cl)NC1CCCCCCC1	-3.6	11.1	-10.3	.	8.6*
COc1cc(NC(=O)c2cccc(C)c2)ccc1NC(=O)c1cc2ccccc2o1	0.9	8.0	-1.6	.	11.3*
C[C@@H]1CCCCO[C@@H](CN(C)C(=O)CCCN(C)C)[C@@H](C)CN([C@H](C)CO)C(=O)c2cc(NC(=O)CCC(F)(F)F)ccc2O1	-11.1	-6.0	-11.2	.	-0.1

High-throughput results deposited in PubChem by The Scripps Research Institute Molecular Screening Center.
